Here are results for eleven molecules from ChEMBL document CHEMBL1143149, “Synthesis, metal ion binding, and biological evaluation of new anticancer 2-(2'-hydroxyphenyl)benzoxazole analogs of UK-1” (Bioorg Med Chem, 2008).

Active and inactive are the calls of the source. No cut-off for these calls is given here.

For experiment [1], the system named is MCF7. Nature of the experiment: Cytotoxicity against human MCF7 cells after 72 hrs. The experiment is classed as functional, cell-based. The conditions noted are these: MCF7, 72 h. Summed up:
(§1)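 MCF-7 cells in improved MEM (Richter's) with L-glutamine, 10% FBS and 1% penicillin/streptomycin. 1-3×10^3 cells/well preincubated 24 h at 37 °C, 5% CO2. DMSO solutions added in duplicate at 0.001–50 μM final, then 72 h exposure. AlamarBlue added for 6 h; fluorescence read ex 530/em 590 nm. IC50 by sigmoidal fit of % growth against time-zero and vehicle.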

For experiment [2], the system named is A549. Put plainly: Cytotoxicity against human A549 cells after 72 hrs. The class given is functional, cell-based. The conditions noted are these: A549, 72 h. Summed up:
(§2)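 A549 cells in Ham's F-12 (Kaighn's) with 10% FBS and 1% penicillin/streptomycin. Seeded at 1-3×10^3 cells/well for 24 h at 37 °C, 5% CO2. Compound in DMSO added in duplicate at 0.001–50 μM final, then 72 h. Fresh medium plus AlamarBlue for 6 h; fluorescence ex 530/em 590 nm. % growth relative to time-zero and vehicle; IC50 from Hill-equation non-linear fit.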

The subject of experiment [3] is A549. Put plainly: Cytotoxicity against human A549 cells after 24 hrs. The conditions noted are these: A549, 24 h. The experiment is classed as functional, cell-based.
The subject of experiment [4] is MCF7. Nature of the experiment: Cytotoxicity against human MCF7 cells after 24 hrs. The conditions noted are these: MCF7, 24 h. The experiment is classed as functional, cell-based.
In experiment [5] the test system is MCF7. Nature of the experiment: Cytotoxicity against human MCF7 cells after 72 hrs in presence of CuCl2. The experiment is classed as functional, cell-based. The conditions noted are these: MCF7, 72 h. In a few lines: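 MCF-7 cells in Richter's improved MEM with 10% FBS. Compound given with 10 μM CuCl2 for 72 h at 37 °C, 5% CO2, in duplicate. AlamarBlue for 6 h, fluorescence ex 530/em 590 nm. IC50 by non-linear Hill fit of % growth referenced to time-zero and vehicle wells.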

Experiment [6] relates to MCF7. Put plainly: Cytotoxicity against human MCF7 cells after 24 hrs in presence of CuCl2. The conditions noted are these: MCF7, 24 h. The experiment is classed as functional, cell-based.
Experiment [7] deals with A549. Nature of the experiment: Cytotoxicity against human A549 cells after 24 hrs in presence of CuCl2. The conditions noted are these: A549, 24 h. The experiment is classed as functional, cell-based.
Experiment [8] concerns A549. Nature of the experiment: Cytotoxicity against human A549 cells after 72 hrs in presence of CuCl2. The experiment is classed as functional, cell-based. The conditions noted are these: A549, 72 h. Summed up: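 A549 cells in Ham's F-12 (Kaighn's) with 10% FBS and penicillin/streptomycin. Compound plus 10 μM CuCl2 for 72 h at 37 °C, 5% CO2, in duplicate. Viability by AlamarBlue fluorescence (ex 530/em 590 nm) after 6 h. IC50 from non-linear fit of % growth versus time-zero and vehicle controls.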

In experiment [9] the test system is A549. Put plainly: Cytotoxicity against human A549 cells by Alamar blue assay. The class given is functional, cell-based. Summed up:
as §2
Background: Resazurin is reduced to fluorescent resorufin, in cell work by metabolically active cells.

Experiment [10] in a line: Enhancement of DNA binding affinity in presence of Cu2+/Ni2+.
For experiment [11], the system named is MCF7. Nature of the experiment: Cytotoxicity against human MCF7 cells by Alamar blue assay. The class given is functional, cell-based. Summed up:
as §1

What is called IC50 is the midpoint of a concentration-inhibition curve. Consider `CO[C@@]12[C@H](COC(N)=O)C3=C(C(=O)C(C)=C(N)C3=O)N1C[C@@H]1N[C@@H]12` [MITOMYCIN], for which the IC50 with MCF7 [1] was determined as 1.2 µM; with A549 [2], 0.24 µM; in the experiment on A549 [3] it was 4.5 µM; with MCF7 [4], 5 µM.

For the molecule `COC(=O)c1cccc2oc(-c3cccc4oc(-c5ccccc5O)nc34)nc12`, the IC50 in the experiment on MCF7 [5] was 1.2 µM; with MCF7 [6], 4.6 µM; in the experiment with A549 [7], 4.5 µM; in the experiment on A549 [8] it was 0.2 µM; with MCF7 [1], 1.7 µM; in the experiment on A549 [2], 1 µM. For the same molecule, the IC50 amounted to 17 µM in the experiment on A549 [3] and 31 µM in the experiment with MCF7 [4].

For the molecule `CNC(=O)c1cccc2oc(-c3ccccc3O)nc12`, the values for the IC50 in the experiment on A549 [9] and with MCF7 [11] were 11 µM and 10 µM, respectively. The result in experiment [10] was Active.

As to `O=C(NCCOCCO)c1cccc2oc(-c3ccccc3O)nc12`, the values for the IC50 in the experiment on A549 [9] and in the experiment with MCF7 [11] were 41 µM and > 50 µM, respectively. For the same molecule, the outcome in [10] was inactive.

For `COc1ccccc1-c1nc2c(C(=O)O)cccc2o1`, the IC50 in the experiment with A549 [9] and in the experiment on MCF7 [11] was > 50 µM throughout.

Take `CCCCNC(=O)c1cccc2oc(-c3ccccc3O)nc12`: the IC50 with A549 [9] amounted to 14 µM; with MCF7 [11] it was 30 µM. Further, the result in experiment [10] was Active.

Turning to `COC(=O)c1cccc2nc(-c3ccccc3O)oc12`, the values for the IC50 with A549 [9] and in the experiment on MCF7 [11] were 35 µM and 7 µM, respectively.

As for `O=C(NCCCCCCO)c1cccc2oc(-c3ccccc3O)nc12`, the IC50 in the experiment with A549 [9] stood at 39 µM; in the experiment on MCF7 [11], 31 µM. Also, the outcome in [10] was inactive.

As for `CCOC(=O)c1cccc2oc(-c3ccccc3O)nc12`, the IC50 came to 40 µM in the experiment on A549 [9] and 15 µM in the experiment with MCF7 [11]. For the same molecule, in experiment [10], the outcome was Active.

For the molecule `O=C(OCCOCCOCCOCCO)c1cccc2oc(-c3ccccc3O)nc12`, the IC50 in the experiment on A549 [9] came to 11 µM; in the experiment on MCF7 [11] it was 13 µM. Moreover, the outcome in experiment [10] was Active.

Regarding `COC(=O)c1cccc2oc(-c3ccccc3O)nc12`, the IC50 was 12 µM in the experiment on A549 [9] and 4 µM in the experiment on MCF7 [11]. Besides, the result in experiment [10] was Active.
